Usually IC50 stands for the concentration at which inhibition is half-maximal.

IC50, Drug uptake and Selectivity ratio data for seven compounds are collected here from ChEMBL document CHEMBL1148584, “Effect of polyamine homologation on the transport and biological properties of heterocyclic amidines” (J Med Chem, 2006).

For one series, the target named is Phosphodiesterase 1 (Bos taurus, UniProt Q01061+P14100). Briefly: Inhibition of bovine calmodulin-activated cAMP dependent phosphodiesterase. The series is classed as protein assay. In short, it runs like this:
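Crude bovine heart PDE preparation containing calmodulin and Ca²⁺ (0.2 milliunit). Incubated 20 min at 37 °C with 0.1 mM [8-³H]cAMP and graded drug concentrations in 30 mM Tris-HCl, 3 mM MgSO₄, 0.6 mM AMP. Stopped with ZnSO₄; Ba(OH)₂ precipitated AMP with BaSO₄; supernatant radioactivity counted. IC50 is the concentration giving 50% inhibition.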

For series [1], the system named is CHO-MG. The series can be described thus: Cellular uptake in CHO-MG cells at 25 uM. The series is classed as ADME, cell-based, Cricetulus griseus. The conditions noted are these: chinese hamster. In short, it runs like this: (§1)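 CHO (RPMI 1640, 10% FCS, 2 mM aminoguanidine) and CHO-MG (plus L-proline) cells seeded at 2 × 10⁵ cells/mL. Conjugate added 24 h after seeding and cells harvested 24 h later, then washed in cold 0.14 M NaCl and sonicated in 0.2 N HClO₄. Supernatant analysed by ion-pair reversed-phase HPLC (n-octanesulfonate), expressed as nmol/mg protein; mean ± SD of three determinations.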

The test system of series [2] is L1210. The series can be described thus: Intracellular level of spermine in L1210 cells in the absence of DFMO at 20 uM. The format is functional, cell-based. The conditions noted are these: Mus musculus. An outline of the steps: (§2)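 L1210 cells in RPMI 1640/10% FCS with 2 mM aminoguanidine, seeded at 4 × 10⁴ cells/mL. Conjugate, with or without 5 mM DFMO, added at seeding; cells cultured 48 h, washed in cold NaCl, and extracted with 0.2 N HClO₄. Conjugate and free putrescine, spermidine and spermine quantified by ion-pair HPLC (UV 254 nm, fluorescence ex 345/em 455 nm); normalised to protein. Student's t-test, p<0.05.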

The subject of series [3] is CHO-MG. The series can be described thus: Inhibition of cell growth in CHO-MG cells in the presence of DFMO. The series is classed as functional, cell-based. As to conditions: Cricetulus griseus. An outline of the steps:
(§3)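 L1210 cells seeded at 5 × 10⁴ cells/mL with conjugate added at seeding; CHO/CHO-MG plated at 2 × 10³ cells/mL with conjugate added after overnight (24 h). 5 mM DFMO added together with conjugate; medium contains 2 mM aminoguanidine. After 48 h, growth read by MTT formazan absorbance at 540 nm. IC50 is 50% growth inhibition; mean of three determinations.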

Series [4] concerns CHO. Briefly: Inhibition of cell growth in CHO cells in the presence of DFMO. The series is classed as functional, cell-based. As to conditions: Cricetulus griseus. In short, it runs like this: as §3
The test system of series [5] is L1210. Briefly: Intracellular level of putrescine in L1210 cells in the presence of DFMO at 20 uM. The series is classed as functional, cell-based. As to conditions: Mus musculus. An outline of the steps:
as §2

Series [6] deals with L1210. Briefly: Intracellular level of polyamine in L1210 cells in the presence of DFMO at 20 uM. The format is functional, cell-based. As to conditions: Mus musculus. An outline of the steps:
as §2

Series [7] has as its system L1210. The series can be described thus: Inhibition of cell growth in L1210 cells in the presence of DFMO. The series is classed as functional, cell-based. As to conditions: Mus musculus. An outline of the steps:
as §3

Series [8] has as its system CHO. Briefly: Cellular uptake in CHO cells at 25 uM. The format is ADME, cell-based, Cricetulus griseus. The conditions noted are these: chinese hamster. In short, it runs like this: as §1
Series [9] deals with L1210. Briefly: Intracellular level of conjugate in L1210 cells in the absence of DFMO at 20 uM. The series is classed as functional, cell-based. The conditions noted are these: Mus musculus. In short, it runs like this:
as §2

Series [10] relates to L1210. Briefly: Intracellular level of spermine in L1210 cells in the presence of DFMO at 20 uM. The series is classed as functional, cell-based. The conditions noted are these: Mus musculus. An outline of the steps:
as §2

In series [11] the test system is L1210. The series can be described thus: Intracellular level of spermidine in L1210 cells in the presence of DFMO at 20 uM. The format is functional, cell-based. The conditions noted are these: Mus musculus. An outline of the steps: as §2
Series [12] is described as follows: Selectivity for uptake in CHO cell line over CHO-MG cell line at 25 uM. The format is functional, Cricetulus griseus. In short, it runs like this: (§4)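 Ratio of intracellular conjugate level in CHO over CHO-MG cells. Both lines were exposed to conjugate 24 h after seeding at 2 × 10⁵ cells/mL, for 24 h with 2 mM aminoguanidine in the medium. Levels were measured by ion-pair HPLC of perchloric extracts and normalised to protein (nmol/mg).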

The test system of series [13] is L1210. Briefly: Intracellular level of putrescine in L1210 cells in the absence of DFMO at 20 uM. The series is classed as functional, cell-based. The conditions noted are these: Mus musculus. An outline of the steps:
as §2

Series [14] has as its system L1210. Briefly: Intracellular level of spermidine in L1210 cells in the absence of DFMO at 20 uM. The format is functional, cell-based. As to conditions: Mus musculus. An outline of the steps: as §2
Series [15] relates to L1210. The series can be described thus: Intracellular level of conjugate in L1210 cells in the absence of DFMO at 10 uM. As to conditions: Mus musculus. The series is classed as functional, cell-based. In short, it runs like this: as §2
For series [16], the system named is L1210. The series can be described thus: Intracellular level of putrescine in L1210 cells in the presence of DFMO at 10 uM. The format is functional, cell-based. As to conditions: Mus musculus. An outline of the steps: as §2
Series [17] deals with L1210. Briefly: Intracellular level of spermidine in L1210 cells in the absence of DFMO at 10 uM. The format is functional, cell-based. The conditions noted are these: Mus musculus. An outline of the steps:
as §2

Series [18] concerns L1210. The series can be described thus: Intracellular level of conjugate in L1210 cells in the presence of DFMO at 10 uM. The format is functional, cell-based. The conditions noted are these: Mus musculus. An outline of the steps: as §2
The subject of series [19] is L1210. Briefly: Intracellular level of putrescine in L1210 cells in the absence of DFMO at 10 uM. The format is functional, cell-based. The conditions noted are these: Mus musculus. An outline of the steps:
as §2

The subject of series [20] is L1210. Briefly: Intracellular level of spermine in L1210 cells in the absence of DFMO at 10 uM. The format is functional, cell-based. The conditions noted are these: Mus musculus. In short, it runs like this: as §2
For series [21], the system named is L1210. The series can be described thus: Intracellular level of spermine in L1210 cells in the presence of DFMO at 10 uM. The conditions noted are these: Mus musculus. The format is functional, cell-based. In short, it runs like this:
as §2

Series [22] concerns L1210. Briefly: Intracellular level of spermidine in L1210 cells in the presence of DFMO at 10 uM. As to conditions: Mus musculus. The format is functional, cell-based. In short, it runs like this:
as §2

The subject of series [23] is CHO. The series can be described thus: Cellular uptake in CHO cells at 50 uM. The format is ADME, cell-based, Cricetulus griseus. The conditions noted are these: chinese hamster. In short, it runs like this: as §1
Series [24] can be described thus: Selectivity for uptake CHO cell line over CHO-MG cell line at 50 uM. The series is classed as functional, Cricetulus griseus. An outline of the steps:
as §4

Series [25] deals with CHO-MG. Briefly: Cellular uptake in CHO-MG cells at 50 uM. The format is ADME, cell-based, Cricetulus griseus. As to conditions: chinese hamster. In short, it runs like this: as §1

Each structure is given as a SMILES string.

In the case of `CC1C[C@]2(C)C(NCCCO)=Nc3ccccc3[C@@H]2N(C)c2ccccc21` (some centres undefined), at Phosphodiesterase 1, the IC50 was > 500 µM.

With `CC1C[C@]2(C)C(NCCCCN)=Nc3ccccc3[C@@H]2N(C)c2ccccc21` (some centres undefined), the Drug uptake with CHO-MG [1] stood at 3.3 nmol/mg; in the series on L1210 [2], 6.3 nmol/mg; with L1210 [5] it was 0.7 nmol/mg; with L1210 [6], 8.2 nmol/mg; with CHO [8], 3.6 nmol/mg; in the series with L1210 [9] it was 13 nmol/mg. In addition, the Drug uptake with L1210 [10] is 9 nmol/mg; in the series on L1210 [11], 0.87 nmol/mg; in the series with L1210 [13] it was 0.85 nmol/mg; in the series with L1210 [14], 11 nmol/mg. In addition, the IC50 against Phosphodiesterase 1 was 116 µM; in the series on CHO-MG [3] it was 24 µM; in the series on CHO [4], 45 µM; with L1210 [7] it was 54 µM. The Selectivity ratio in [12] was 1.1.

In the case of `CNc1ccc(C2c3ccccc3N=C(NCCCNCCCCNCCCN)C2(C)C)cc1` (centres undefined), the Drug uptake in the series on CHO-MG [1] was determined as 0.81 nmol/mg; in the series with L1210 [15] it was 0.54 nmol/mg; in the series with L1210 [16] it was 0.07 nmol/mg; in the series with L1210 [17] it was 17 nmol/mg; with L1210 [18], 0.74 nmol/mg; in the series with L1210 [19] it was 1.1 nmol/mg. Further, the Drug uptake with CHO [8] is 0.72 nmol/mg; in the series with L1210 [20], 9.4 nmol/mg; with L1210 [21], 7.8 nmol/mg; with L1210 [22] it was 0.66 nmol/mg. The IC50 against Phosphodiesterase 1 was 23 µM; in the series on CHO-MG [3] it was 23 µM; in the series on CHO [4], 11 µM; in the series with L1210 [7] it was 3.1 µM. Further, the Selectivity ratio in [12] came to 0.9.

With `CN(c1ccccc1)C1c2ccccc2N=C(NCCCO)C1(C)C` (centres undefined), the concentration for half-maximal inhibition (IC50) against Phosphodiesterase 1 was > 500 µM.

With `CC1C[C@]2(C)C(NCCCNCCCCNCCCN)=Nc3ccccc3[C@@H]2N(C)c2ccccc21` (some centres undefined), the Drug uptake came out at 0.66 nmol/mg with CHO [23]; 0.59 nmol/mg in the series with L1210 [15]; 0.04 nmol/mg with L1210 [16]; 18 nmol/mg with L1210 [17]; 1.5 nmol/mg with L1210 [18]; 1.5 nmol/mg in the series with L1210 [19]. Further, the Drug uptake in the series on L1210 [20] was 9.7 nmol/mg; with L1210 [21], 5.8 nmol/mg; with CHO-MG [25], 0.66 nmol/mg; in the series with L1210 [22], 0.49 nmol/mg. Besides, the IC50 on Phosphodiesterase 1 turned out to be 19 µM; in the series with CHO-MG [3], 27 µM; in the series on CHO [4], 9.1 µM; in the series with L1210 [7] it was 1 µM. Further, in [24], the Selectivity ratio worked out at 1.

In the case of `CNc1cccc2c1[C@H](C)C[C@]1(C)C(NCCCNCCCCNCCCN)=Nc3ccccc3[C@H]21`, the Drug uptake was found to be 2.1 nmol/mg in the series on CHO-MG [1]; 0.95 nmol/mg in the series with L1210 [15]; 0.04 nmol/mg in the series on L1210 [16]; 16 nmol/mg in the series on L1210 [17]; 2.1 nmol/mg in the series on L1210 [18]; 1.4 nmol/mg in the series on L1210 [19]. The Drug uptake stood at 2.2 nmol/mg in the series on CHO [8], 8.2 nmol/mg in the series with L1210 [20], 7.3 nmol/mg in the series on L1210 [21] and 0.51 nmol/mg in the series with L1210 [22]. The IC50 on Phosphodiesterase 1 is 10 µM; with CHO-MG [3], 23 µM; with CHO [4], 11 µM; with L1210 [7], 2.4 µM. Further, the Selectivity ratio in series [12] was 1.

Regarding `NCCCCN` [PUTRESCINE], the IC50 is > 500 µM at Phosphodiesterase 1 and > 100 µM in the series on CHO-MG [3].
